For orientation: half-life means the time in which the quantity being followed falls by half. A higher half-life goes with slow loss. The term EC50 denotes the concentration that produces a half-maximal response.

A short description of data set [1]: Plasma half life was determined in pigs. The format is ADME, organism-based, Sus scrofa. To be noted: pig. In short, it runs like this: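 Landrace × Duroc × Yorkshire pigs, 25–50 kg, two per compound; single sc dose, 0.5 nmol/kg for analogues, 15 nmol/kg for GLP-1. Jugular catheter blood at 0–72 h, extra early samples for GLP-1; EDTA/aprotinin/bacitracin-stabilized plasma. Unextracted plasma assayed by N-terminal-specific GLP-1 radioimmunoassay against spiked pig-plasma calibrators; half-life calculated per pig, reported as mean ± SD.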

For data set [2], the target named is Glucagon-like peptide 1 receptor (Homo sapiens, UniProt P43220). As to the kind of experiment: Potency measured using recombinant human GLP-1 receptor expressed in Baby Hamster Kidney (BHK)cells. The format is cell-based.

Molecules are shown by their SMILES. Numbered stars: 1 amine (or outer) side, 2 acyl side, 3 side chain; on linkers, the order of the positions; unused ones are H or OH. Square brackets hold non-standard residues; d marks the D form. Side chains are listed from the residue outwards. Peptide text beside a SMILES is read from it. * marks the point of attachment. ξ: configuration not given here. ξγGlu = O=C(O)C(CCC(=O)[*:2])N[*:1]; Palmitoyl = CCCCCCCCCCCCCCCC(=O)*; X1 = CCCCCCCCCC(CCCCC(=O)*)C(=O)O; ξK = NCCCCC(N)C(=O)O

Chain of Glucagon-like peptide 1 receptor (P43220 whole entry): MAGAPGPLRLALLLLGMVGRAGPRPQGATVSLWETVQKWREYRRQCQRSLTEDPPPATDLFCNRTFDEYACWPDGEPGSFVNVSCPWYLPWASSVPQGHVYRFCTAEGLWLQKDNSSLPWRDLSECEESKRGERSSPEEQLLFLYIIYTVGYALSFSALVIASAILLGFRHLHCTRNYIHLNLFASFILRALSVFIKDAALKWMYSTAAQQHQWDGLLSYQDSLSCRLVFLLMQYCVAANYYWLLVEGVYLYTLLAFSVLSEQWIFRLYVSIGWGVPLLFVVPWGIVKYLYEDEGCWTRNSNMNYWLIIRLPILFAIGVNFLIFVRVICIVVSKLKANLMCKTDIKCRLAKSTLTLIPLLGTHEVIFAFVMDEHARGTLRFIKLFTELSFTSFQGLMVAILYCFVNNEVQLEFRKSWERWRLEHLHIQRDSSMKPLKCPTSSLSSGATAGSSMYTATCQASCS

`CCCCCCCCCCCCCCCC(=O)NCCCC(=O)NCCCC[C@H](NC(=O)[C@H](C)NC(=O)[C@H](C)NC(=O)[C@H](CCC(N)=O)NC(=O)CNC(=O)[C@H](CCC(=O)O)NC(=O)[C@H](CC(C)C)NC(=O)[C@H](Cc1ccc(O)cc1)NC(=O)[C@H](CO)NC(=O)[C@H](CO)NC(=O)[C@@H](NC(=O)[C@H](CC(=O)O)NC(=O)[C@H](CO)NC(=O)[C@@H](NC(=O)[C@H](Cc1ccccc1)NC(=O)[C@@H](NC(=O)CNC(=O)[C@H](CCC(=O)O)NC(=O)[C@H](C)NC(=O)[C@@H](N)Cc1c[nH]cn1)[C@@H](C)O)[C@@H](C)O)C(C)C)C(=O)N[C@@H](CCC(=O)O)C(=O)N[C@@H](Cc1ccccc1)C(=O)N[C@H](C(=O)N[C@@H](C)C(=O)N[C@@H](Cc1c[nH]c2ccccc12)C(=O)N[C@@H](CC(C)C)C(=O)N[C@H](C(=O)N[C@@H](CCCN=C(N)N)C(=O)NCC(=O)N[C@@H](CCCN=C(N)N)C(=O)NCC(=O)O)C(C)C)[C@@H](C)CC` gave a half-life in data set [1] of 31 h.

As for `CCCCCCCCCCCC(=O)NC(CCC(=O)NCCCC[C@H](NC(=O)[C@H](C)NC(=O)[C@H](C)NC(=O)[C@H](CCC(N)=O)NC(=O)CNC(=O)[C@H](CCC(=O)O)NC(=O)[C@H](CC(C)C)NC(=O)[C@H](Cc1ccc(O)cc1)NC(=O)[C@H](CO)NC(=O)[C@H](CO)NC(=O)[C@@H](NC(=O)[C@H](CC(=O)O)NC(=O)[C@H](CO)NC(=O)[C@@H](NC(=O)[C@H](Cc1ccccc1)NC(=O)[C@@H](NC(=O)CNC(=O)[C@H](CCC(=O)O)NC(=O)[C@H](C)NC(=O)[C@@H](N)Cc1c[nH]cn1)[C@@H](C)O)[C@@H](C)O)C(C)C)C(=O)N[C@@H](CCC(=O)O)C(=O)N[C@@H](Cc1ccccc1)C(=O)N[C@H](C(=O)N[C@@H](C)C(=O)N[C@@H](Cc1c[nH]c2ccccc12)C(=O)N[C@@H](CC(C)C)C(=O)N[C@H](C(=O)N[C@@H](CCCN=C(N)N)C(=O)NCC(=O)N[C@@H](CCCN=C(N)N)C(=O)NCC(=O)O)C(C)C)[C@@H](C)CC)C(=O)O` (stereo partly drawn), the half-life in data set [1] was 15 h.

In the case of `CCCCCCCCCCCCCCCC(=O)NC(CCC(=O)NCCCC[C@H](NC(=O)[C@@H](NC(=O)[C@H](CC(C)C)NC(=O)[C@H](Cc1c[nH]c2ccccc12)NC(=O)[C@H](C)NC(=O)[C@@H](NC(=O)[C@H](Cc1ccccc1)NC(=O)[C@H](CCC(=O)O)NC(=O)[C@H](CCCN=C(N)N)NC(=O)[C@H](C)NC(=O)[C@H](C)NC(=O)[C@H](CCC(N)=O)NC(=O)CNC(=O)[C@H](CCC(=O)O)NC(=O)[C@H](CC(C)C)NC(=O)[C@H](Cc1ccc(O)cc1)NC(=O)[C@H](CO)NC(=O)[C@H](CO)NC(=O)[C@@H](NC(=O)[C@H](CC(=O)O)NC(=O)[C@H](CO)NC(=O)[C@@H](NC(=O)[C@H](Cc1ccccc1)NC(=O)[C@@H](NC(=O)CNC(=O)[C@H](CCC(=O)O)NC(=O)[C@H](C)NC(=O)[C@@H](N)Cc1c[nH]cn1)[C@@H](C)O)[C@@H](C)O)C(C)C)[C@@H](C)CC)C(C)C)C(=O)NCC(=O)N[C@@H](CCCCN=C(N)N)C(=O)NCC(=O)O)C(=O)O` (stereo partly drawn), the half-life in data set [1] is 13 h. For the same compound, the EC50 in data set [2] is 121 pM.

In data set [1], `CCCCCCCCCCCCCCCC(=O)NCCC(=O)NCCCC[C@H](NC(=O)[C@H](C)NC(=O)[C@H](C)NC(=O)[C@H](CCC(N)=O)NC(=O)CNC(=O)[C@H](CCC(=O)O)NC(=O)[C@H](CC(C)C)NC(=O)[C@H](Cc1ccc(O)cc1)NC(=O)[C@H](CO)NC(=O)[C@H](CO)NC(=O)[C@@H](NC(=O)[C@H](CC(=O)O)NC(=O)[C@H](CO)NC(=O)[C@@H](NC(=O)[C@H](Cc1ccccc1)NC(=O)[C@@H](NC(=O)CNC(=O)[C@H](CCC(=O)O)NC(=O)[C@H](C)NC(=O)[C@@H](N)Cc1c[nH]cn1)[C@@H](C)O)[C@@H](C)O)C(C)C)C(=O)N[C@@H](CCC(=O)O)C(=O)N[C@@H](Cc1ccccc1)C(=O)N[C@H](C(=O)N[C@@H](C)C(=O)N[C@@H](Cc1c[nH]c2ccccc12)C(=O)N[C@@H](CC(C)C)C(=O)N[C@H](C(=O)N[C@@H](CCCN=C(N)N)C(=O)NCC(=O)N[C@@H](CCCN=C(N)N)C(=O)NCC(=O)O)C(C)C)[C@@H](C)CC` gave a half-life of 8.8 h.

The compound `CCCCCCCCCCCCCCCC(=O)N[C@@H](CCC(=O)NCCCC[C@H](NC(=O)[C@H](C)NC(=O)[C@H](C)NC(=O)[C@H](CCC(N)=O)NC(=O)CNC(=O)[C@H](CCC(=O)O)NC(=O)[C@H](CC(C)C)NC(=O)[C@H](Cc1ccc(O)cc1)NC(=O)[C@H](CO)NC(=O)[C@H](CO)NC(=O)[C@@H](NC(=O)[C@H](CC(=O)O)NC(=O)[C@H](CO)NC(=O)[C@@H](NC(=O)[C@H](Cc1ccccc1)NC(=O)[C@@H](NC(=O)CNC(=O)[C@H](CCC(=O)O)NC(=O)[C@H](C)NC(=O)[C@@H](N)Cc1cnc[nH]1)[C@@H](C)O)[C@@H](C)O)C(C)C)C(=O)N[C@@H](CCC(=O)O)C(=O)N[C@@H](Cc1ccccc1)C(=O)N[C@H](C(=O)N[C@@H](C)C(=O)N[C@@H](Cc1c[nH]c2ccccc12)C(=O)N[C@@H](CC(C)C)C(=O)N[C@H](C(=O)N[C@@H](CCCNC(=N)N)C(=O)NCC(=O)N[C@@H](CCCNC(=N)N)C(=O)NCC(=O)O)C(C)C)[C@@H](C)CC)C(=O)O` had a half-life in data set [1] of 14 h.

Take `CCCCCCCCCCCCCCCC(=O)NC(CCC(=O)NCCCC[C@H](NC(=O)CNC(=O)[C@H](CCC(=O)O)NC(=O)[C@H](CC(C)C)NC(=O)[C@H](Cc1ccc(O)cc1)NC(=O)[C@H](CO)NC(=O)[C@H](CO)NC(=O)[C@@H](NC(=O)[C@H](CC(=O)O)NC(=O)[C@H](CO)NC(=O)[C@@H](NC(=O)[C@H](Cc1ccccc1)NC(=O)[C@@H](NC(=O)CNC(=O)[C@H](CCC(=O)O)NC(=O)[C@H](C)NC(=O)[C@@H](N)Cc1c[nH]cn1)[C@@H](C)O)[C@@H](C)O)C(C)C)C(=O)N[C@@H](C)C(=O)N[C@@H](C)C(=O)N[C@@H](CCCN=C(N)N)C(=O)N[C@@H](CCC(=O)O)C(=O)N[C@@H](Cc1ccccc1)C(=O)N[C@H](C(=O)N[C@@H](C)C(=O)N[C@@H](Cc1c[nH]c2ccccc12)C(=O)N[C@@H](CC(C)C)C(=O)N[C@H](C(=O)N[C@@H](CCCN=C(N)N)C(=O)NCC(=O)N[C@@H](CCCN=C(N)N)C(=O)NCC(=O)O)C(C)C)[C@@H](C)CC)C(=O)O` (stereo partly drawn) (H-HAEGTFTSDVSSYLEGK([ξγGlu-Palmitoyl])AAREFIAWLVRGRG-OH): the half-life in data set [1] was 20 h. In addition, in data set [2], the EC50 was determined as 30.1 pM.

On to `CCCCCCCCCC(CCCCC(=O)NCCCC[C@H](NC(=O)CNC(=O)[C@H](CCCN=C(N)N)NC(=O)[C@@H](NC(=O)[C@H](CC(C)C)NC(=O)[C@H](Cc1c[nH]c2ccccc12)NC(=O)[C@H](C)NC(=O)[C@@H](NC(=O)[C@H](Cc1ccccc1)NC(=O)[C@H](CCC(=O)O)NC(=O)[C@H](CCCN=C(N)N)NC(=O)[C@H](C)NC(=O)[C@H](C)NC(=O)[C@H](CCC(N)=O)NC(=O)CNC(=O)[C@H](CCC(=O)O)NC(=O)[C@H](CC(C)C)NC(=O)[C@H](Cc1ccc(O)cc1)NC(=O)[C@H](CO)NC(=O)[C@H](CO)NC(=O)[C@@H](NC(=O)[C@H](CC(=O)O)NC(=O)[C@H](CO)NC(=O)[C@@H](NC(=O)[C@H](Cc1ccccc1)NC(=O)[C@@H](NC(=O)CNC(=O)[C@H](CCC(=O)O)NC(=O)[C@H](C)NC(=O)[C@@H](N)Cc1c[nH]cn1)[C@@H](C)O)[C@@H](C)O)C(C)C)[C@@H](C)CC)C(C)C)C(=O)NCC(=O)O)C(=O)O` (stereo partly drawn) (H-HAEGTFTSDVSSYLEGQAAREFIAWLVRGK(X1)G-OH), for which the half-life in data set [1] was 13 h. The EC50 in data set [2] amounted to 7.89 pM.

In turn, `CCCCCCCCCCCCCCCC(=O)NC(CCC(=O)NCCCC[C@H](NC(=O)CNC(=O)[C@H](CCCN=C(N)N)NC(=O)[C@@H](NC(=O)[C@H](CC(C)C)NC(=O)[C@H](Cc1c[nH]c2ccccc12)NC(=O)[C@H](C)NC(=O)[C@@H](NC(=O)[C@H](Cc1ccccc1)NC(=O)[C@H](CCC(=O)O)NC(=O)[C@H](CCCN=C(N)N)NC(=O)[C@H](C)NC(=O)[C@H](C)NC(=O)[C@H](CCC(N)=O)NC(=O)CNC(=O)[C@H](CCC(=O)O)NC(=O)[C@H](CC(C)C)NC(=O)[C@H](Cc1ccc(O)cc1)NC(=O)[C@H](CO)NC(=O)[C@H](CO)NC(=O)[C@@H](NC(=O)[C@H](CC(=O)O)NC(=O)[C@H](CO)NC(=O)[C@@H](NC(=O)[C@H](Cc1ccccc1)NC(=O)[C@@H](NC(=O)CNC(=O)[C@H](CCC(=O)O)NC(=O)[C@H](C)NC(=O)[C@@H](N)Cc1c[nH]cn1)[C@@H](C)O)[C@@H](C)O)C(C)C)[C@@H](C)CC)C(C)C)C(=O)NCC(=O)O)C(=O)O` (stereo partly drawn) (H-HAEGTFTSDVSSYLEGQAAREFIAWLVRGK([ξγGlu-Palmitoyl])G-OH) had a half-life in data set [1] of 12 h. Further, the EC50 in data set [2] stood at 36.4 pM.

With `CCCCCCCCCCCCCCCC(=O)NC(CCC(=O)NCCCCC(NC(=O)CNC(=O)[C@H](CCCN=C(N)N)NC(=O)CNC(=O)[C@H](CCCN=C(N)N)NC(=O)[C@@H](NC(=O)[C@H](CC(C)C)NC(=O)[C@H](Cc1c[nH]c2ccccc12)NC(=O)[C@H](C)NC(=O)[C@@H](NC(=O)[C@H](Cc1ccccc1)NC(=O)[C@H](CCC(=O)O)NC(=O)[C@H](CCCN=C(N)N)NC(=O)[C@H](C)NC(=O)[C@H](C)NC(=O)[C@H](CCC(N)=O)NC(=O)CNC(=O)[C@H](CCC(=O)O)NC(=O)[C@H](CC(C)C)NC(=O)[C@H](Cc1ccc(O)cc1)NC(=O)[C@H](CO)NC(=O)[C@H](CO)NC(=O)[C@@H](NC(=O)[C@H](CC(=O)O)NC(=O)[C@H](CO)NC(=O)[C@@H](NC(=O)[C@H](Cc1ccccc1)NC(=O)[C@@H](NC(=O)CNC(=O)[C@H](CCC(=O)O)NC(=O)CNC(=O)[C@@H](N)Cc1c[nH]cn1)[C@@H](C)O)[C@@H](C)O)C(C)C)[C@@H](C)CC)C(C)C)C(=O)O)C(=O)O` (stereo partly drawn) (H-HGEGTFTSDVSSYLEGQAAREFIAWLVRGRG[ξK]([ξγGlu-Palmitoyl])-OH), the EC50 in data set [2] worked out at 328 pM.
